In ChEMBL document CHEMBL1137371, “Pyrazolidine-3,5-diones and 5-hydroxy-1H-pyrazol-3(2H)-ones, inhibitors of UDP-N-acetylenolpyruvyl glucosamine reductase” (J Med Chem, 2006):
Converted amounts (≈) assume the structure as drawn. The source made the active and inactive calls. No cut-off for these calls is given here.

Tests used:
[1] = molecular target: T1, UDP-N-acetylenolpyruvoylglucosamine reductase (Escherichia coli K-12, UniProt P08373); experiment: Inhibition of MurB activity
T1 sequence (P08373 whole entry): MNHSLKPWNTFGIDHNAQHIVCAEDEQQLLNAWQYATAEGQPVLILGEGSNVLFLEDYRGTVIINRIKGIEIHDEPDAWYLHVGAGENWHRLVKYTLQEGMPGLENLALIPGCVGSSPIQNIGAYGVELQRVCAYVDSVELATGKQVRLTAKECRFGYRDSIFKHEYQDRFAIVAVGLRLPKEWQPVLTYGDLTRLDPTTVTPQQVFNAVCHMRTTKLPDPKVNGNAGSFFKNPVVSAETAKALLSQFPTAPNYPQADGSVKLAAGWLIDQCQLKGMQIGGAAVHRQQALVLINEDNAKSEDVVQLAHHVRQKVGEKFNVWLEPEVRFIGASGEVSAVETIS
Outline: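 Recombinant E. coli MurB was expressed in BL21(λDE3) and purified. Enzyme (20 nM) was preincubated 20 min with inhibitor at 1.6, 3.2, 6.4, 12.8, 25 and 50 µM. Reaction in 50 mM Tris-HCl pH 8.0 with 10 mM KCl, 50 µM enolpyruvyl UDP-GlcNAc and 100 µM NADPH. NADPH oxidation followed as A340 decrease over 5 min. IC50 from sigmoid Hill fit, mean of three runs.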

Staphylococcus aureus = experiment: Antibacterial activity against methicillin resistant Staphylococcus aureus GC 1131 by micro-broth dilution method; type: functional
Enterococcus faecalis = experiment: Antibacterial activity against vancomycin resistant Enterococcus faecalis GC 2242 by microbroth dilution method; type: functional
Streptococcus pneumoniae [2] = experiment: Antibacterial activity against penicillin resistant Streptococcus pneumoniae GC 1894 by microbroth dilution method; type: functional
Escherichia coli = experiment: Antibacterial activity against Escherichia coli GC 4560 (imp) by micro-broth dilution method; type: functional
Outline: (§1)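 Broth microdilution in Mueller-Hinton II medium per NCCLS recommendations. Inoculum 5 × 10⁵ cfu/mL, compound range 0.06-128 µg/mL. MIC read after 18 h at 35 °C in ambient air.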

Streptococcus pneumoniae [3] = experiment: Antibacterial activity against Streptococcus pneumoniae in presence of 4% bovine serum albumin; type: functional
Candida albicans = experiment: Antibacterial activity against Candida albicans by micro-broth dilution method; type: functional, organism-based; outline: as §1
[4] = tested on: Staphylococcus epidermidis; experiment: Inhibition of soluble peptidoglycan biosynthesis in Staphylococcus epidermidis; type: functional, organism-based
Outline: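 S. epidermidis was grown in BHI to OD600 0.6, washed and concentrated tenfold in cell-wall-enriched medium. Cells incubated with 50 µg/mL chloramphenicol, 100 µg/mL penicillin G, [¹⁴C]-GlcNAc (2.9 µM/40 nCi) and compound at 0-25 µg/mL, 1 h, 37 °C, shaking. Supernatant precipitated with 5% TCA/0.4% BSA, 30 min at 4 °C, then filtered and scintillation counted.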

[5] = Staphylococcus aureus, GC 1131, read-out: MIC
[6] = Enterococcus faecalis, GC 2242, read-out: MIC
[7] = Streptococcus pneumoniae, GC 1894, read-out: MIC
[8] = Escherichia coli, GC 4560, read-out: MIC

MIC (Escherichia coli) [µg/mL]	Structure (SMILES)	IC50 [1] [µM]	MIC (Staphylococcus aureus; [5]) [µg/mL]	MIC (Enterococcus faecalis; [6]) [µg/mL]	MIC (Streptococcus pneumoniae [2]; [7]) [µg/mL]	MIC (Escherichia coli; [8]) [µg/mL]	MIC (Streptococcus pneumoniae [3]) [µg/mL]	Activity (Candida albicans)	IC50 [4] [µM]	MIC (Staphylococcus aureus) [µg/mL]	MIC (Enterococcus faecalis) [µg/mL]	MIC (Streptococcus pneumoniae [2]) [µg/mL]
	O=C(c1ccc(-c2ccccc2)cc1)c1c(O)n(-c2ccc(Cl)cc2)n(-c2ccc(Cl)cc2)c1=O	6.1	3.1 (≈ 6.18 µM)	0.39 (≈ 0.778 µM)	0.3 (≈ 0.598 µM)	> 100	> 128	inactive	4.9			
	O=C(c1ccc(OC(F)(F)F)cc1)c1c(O)n(-c2ccc(Cl)cc2)n(-c2ccc(Cl)cc2)c1=O	5.4	12.7 (≈ 24.9 µM)	0.79 (≈ 1.55 µM)	0.79 (≈ 1.55 µM)	25.4 (≈ 49.9 µM)	> 128	inactive	2			
	O=C1CC(=O)N(c2ccccc2)N1c1ccccc1	> 100										
	O=C1C(=C(O)c2ccc(Cl)c(Cl)c2)C(=O)N(c2ccc(Cl)cc2)N1c1ccc(Cl)cc1	13	6.2 (≈ 12.5 µM)	0.77 (≈ 1.56 µM)	0.39 (≈ 0.789 µM)	49 (≈ 99.2 µM)	> 128	inactive				
	CCCCOc1ccc(C(=O)c2c(O)n(-c3ccc(Cl)cc3)n(-c3ccc(Cl)cc3)c2=O)cc1	4.5	1.6 (≈ 3.22 µM)	0.39 (≈ 0.784 µM)	0.39 (≈ 0.784 µM)	> 100	> 128	inactive	7.3			
	COc1ccc(CC(=O)c2c(O)n(-c3ccc(Cl)cc3)n(-c3ccc(Cl)cc3)c2=O)cc1	40	11.7 (≈ 24.9 µM)	1.4 (≈ 2.98 µM)	0.73 (≈ 1.56 µM)	> 94	> 128	inactive				
2 (≈ 4.21 µM)	O=C(Nc1ccc(Cl)cc1)c1c(O)n(-c2ccc(Cl)cc2)n(-c2ccc(Cl)cc2)c1=O	13.7						inactive	42.2			
16 (≈ 31.5 µM)	O=C(Nc1ccc(C(F)(F)F)cc1)c1c(O)n(-c2ccc(Cl)cc2)n(-c2ccc(Cl)cc2)c1=O	5.9						inactive	8.3			
	O=C(Nc1ccccc1)c1c(O)n(-c2ccccc2)n(-c2ccccc2)c1=O	54	64 (≈ 172 µM)	8 (≈ 21.5 µM)	16 (≈ 43.1 µM)	> 128	> 128	inactive				
	O=C1CC(=O)N(c2ccc(Cl)c(Cl)c2)N1c1ccc(Cl)c(Cl)c1	25.1	8 (≈ 20.5 µM)	8 (≈ 20.5 µM)	4 (≈ 10.3 µM)	32 (≈ 82 µM)			41			
	O=C1CC(=O)N(c2cccc(Cl)c2)N1c1cccc(Cl)c1	68.5	16 (≈ 49.8 µM)	16 (≈ 49.8 µM)	8 (≈ 24.9 µM)	200 (≈ 623 µM)			56			
	O=C(Nc1ccc(C(F)(F)F)cc1)c1c(O)n(-c2cccc(Cl)c2)n(-c2cccc(Cl)c2)c1=O	8.7	0.5 (≈ 0.984 µM)	< 0.12	< 0.12	64 (≈ 126 µM)	> 128	inactive	2.2			
	O=C(Nc1ccc(Cl)cc1)c1c(O)n(-c2cccc(Cl)c2)n(-c2cccc(Cl)c2)c1=O	8.6	0.5 (≈ 1.05 µM)	0.25 (≈ 0.527 µM)	< 0.12	> 128	> 128	inactive	3			
	Cc1ccc(NC(=O)c2c(O)n(-c3ccc(Cl)c(Cl)c3)n(-c3ccc(Cl)c(Cl)c3)c2=O)cc1	4.8	16 (≈ 30.6 µM)	0.25 (≈ 0.478 µM)	< 0.12	> 128	> 128	inactive	4			
	O=C1CC(=O)N(c2ccc(F)cc2)N1c1ccc(F)cc1	> 87	128 (≈ 444 µM)	128 (≈ 444 µM)	64 (≈ 222 µM)	64 (≈ 222 µM)						
>128	COc1ccc(NC(=O)c2c(O)n(-c3ccc(Cl)cc3)n(-c3ccc(Cl)cc3)c2=O)cc1	16						inactive				
	O=C(Nc1ccc(Cl)c(Cl)c1)c1c(O)n(-c2ccc(Cl)c(Cl)c2)n(-c2ccc(Cl)c(Cl)c2)c1=O	4.8	64 (≈ 111 µM)	0.5 (≈ 0.865 µM)	0.5 (≈ 0.865 µM)	> 128	> 128	inactive				
	O=C(Nc1ccc(Br)cc1)c1c(O)n(-c2ccccc2)n(-c2ccccc2)c1=O	42	16 (≈ 35.5 µM)	1 (≈ 2.22 µM)	1 (≈ 2.22 µM)	> 128	> 128	inactive				
	O=C(Nc1ccc(Cl)cc1)c1c(O)n(-c2ccccc2)n(-c2ccccc2)c1=O	54	32 (≈ 78.8 µM)	1 (≈ 2.46 µM)	0.5 (≈ 1.23 µM)	> 128	> 128	inactive				
	O=C1CC(=O)N(c2ccc(Cl)cc2)N1c1ccc(Cl)cc1	71.6	8 (≈ 24.9 µM)	8 (≈ 24.9 µM)	8 (≈ 24.9 µM)	16 (≈ 49.8 µM)						
	O=C(c1ccc(C(F)(F)F)cc1)c1c(O)n(-c2ccc(Cl)cc2)n(-c2ccc(Cl)cc2)c1=O	15	8 (≈ 16.2 µM)			16 (≈ 32.4 µM)	> 128	inactive			2 (≈ 4.05 µM)	0.5 (≈ 1.01 µM)
	O=C(c1cccs1)c1c(O)n(-c2ccc(Cl)cc2)n(-c2ccc(Cl)cc2)c1=O	5.8	5.4 (≈ 12.5 µM)	1.3 (≈ 3.01 µM)	0.67 (≈ 1.55 µM)	21.6 (≈ 50.1 µM)	> 128	inactive	1			

Structure (SMILES)	MIC (Escherichia coli) [µg/mL]	IC50 [1] [µM]	MIC (Staphylococcus aureus; [5]) [µg/mL]	MIC (Enterococcus faecalis; [6]) [µg/mL]	MIC (Streptococcus pneumoniae [2]; [7]) [µg/mL]	MIC (Escherichia coli; [8]) [µg/mL]	MIC (Streptococcus pneumoniae [3]) [µg/mL]	Activity (Candida albicans)	IC50 [4] [µM]	MIC (Staphylococcus aureus) [µg/mL]	MIC (Enterococcus faecalis) [µg/mL]	MIC (Streptococcus pneumoniae [2]) [µg/mL]
O=C(c1ccc(Cl)cc1)c1c(O)n(-c2ccc(Cl)cc2)n(-c2ccc(Cl)cc2)c1=O	23 (≈ 50 µM)	11					> 128	inactive		5.7 (≈ 12.4 µM)	1.4 (≈ 3.05 µM)	0.72 (≈ 1.57 µM)
COc1ccc(C(=O)c2c(O)n(-c3ccc(Cl)cc3)n(-c3ccc(Cl)cc3)c2=O)cc1	23 (≈ 50.5 µM)	10	11.3 (≈ 24.8 µM)				> 128	inactive			5.7 (≈ 12.5 µM)	2.8 (≈ 6.15 µM)
